Active and inactive are the calls of the source.
Key:
[1] = molecular target: T1, High mobility group protein B1 (Homo sapiens) (UniProt P09429); assay: Inhibition of HMGB1-mediated E-selectin expression level in HUVEC at 0.1 to 1 uM after 6 hrs by ELISA; type: cell-based
T1 sequence (whole entry): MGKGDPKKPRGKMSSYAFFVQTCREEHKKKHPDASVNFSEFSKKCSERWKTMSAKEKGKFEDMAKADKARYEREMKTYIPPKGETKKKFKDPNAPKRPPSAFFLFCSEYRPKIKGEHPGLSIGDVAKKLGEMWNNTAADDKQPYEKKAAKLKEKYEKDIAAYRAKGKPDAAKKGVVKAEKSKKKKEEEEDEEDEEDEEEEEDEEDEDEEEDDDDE
How it was run: (§1)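 Confluent HUVECs treated with HMGB1 (1 μg/mL, 16 h), then compound (0–1 μM) for 6 h. Cells fixed in 1% paraformaldehyde and probed with anti-VCAM-1, ICAM-1 or E-selectin (1:50, 1 h, 37 °C). Peroxidase anti-mouse IgG (1:2000) added, developed with o-phenylenediamine, read at 490 nm.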

[2] = molecular target: T1, High mobility group protein B1 (Homo sapiens); assay: Inhibition of LPS-induced HMGB1 release in HUVEC at > 0.2 uM pretreated with bacterial LPS for 16 hrs followed by compound treatment measured after 6 hrs by ELISA; type: cell-based
HUVEC [3] = assay: Cytotoxicity against HUVEC assessed as reduction in cell viability up to 5 uM after 48 hrs by MTT assay; type: cell-based; details: human
How it was run: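 HUVECs (passage 3–5; 5 × 10^3 cells/well) seeded for 24 h, then exposed to compound for 48 h. MTT (1 mg/mL) added for 4 h. Formazan dissolved in DMSO and read at 540 nm.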

[4] = molecular target: T1, High mobility group protein B1 (Homo sapiens); assay: Inhibition of HMGB1-induced TLR2 expression level in HUVEC at 0.1 to 1 uM after 6 hrs by ELISA; type: cell-based
How it was run: (§2)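 Confluent HUVECs activated with HMGB1 (1 μg/mL, 16 h), then incubated with compound for 6 h. Surface TLR2, TLR4 and RAGE determined by cell-based ELISA with specific antibodies.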

[5] = molecular target: T1, High mobility group protein B1 (Homo sapiens); assay: Inhibition of HMGB1-mediated VCAM-1 expression level in HUVEC at 0.1 to 1 uM after 6 hrs by ELISA; type: cell-based; how it was run: as §1
Mus musculus [6] = assay: Antisepsis activity in C57BL/6 mouse assessed as inhibition of CLP-induced ALT level in plasma at 28 to 56 ug/kg, iv at 12 and 50 hrs post CLP surgery; type: functional, organism-based
How it was run: (§3)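 Male C57BL/6 mice underwent CLP and received compound iv (28 or 56 μg/kg) at 12 and 50 h after CLP. Animals bled out. AST, ALT, BUN, creatinine and LDH measured in plasma/serum with biochemical kits. IL-1β, IL-6, IL-10, MCP-1 and TNF-α measured by ELISA. Means ± SD of five independent experiments.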

Mus musculus [7] = assay: Antisepsis activity in C57BL/6 mouse assessed as inhibition of CLP-induced IL-1beta level in blood at 28 to 56 ug/kg, iv at 12 and 50 hrs post CLP surgery by ELISA; type: functional, organism-based; how it was run: as §3
Mus musculus [8] = assay: Antisepsis activity in C57BL/6 mouse assessed as inhibition of CLP-induced death at 56 ug/kg, iv measured 12 hrs post CLP; type: functional, organism-based
[9] = molecular target: T1, High mobility group protein B1 (Homo sapiens); assay: Inhibition of HMGB1-induced RAGE expression level in HUVEC at 0.1 to 1 uM after 6 hrs by ELISA; type: cell-based; how it was run: as §2
[10] = molecular target: T1, High mobility group protein B1 (Homo sapiens); assay: Inhibition of HMGB1-mediated ICAM-1 expression level in HUVEC at 0.1 to 1 uM after 6 hrs by ELISA; type: cell-based; how it was run: as §1
Mus musculus [11] = assay: Antisepsis activity in C57BL/6 mouse assessed as inhibition of HMGB1-induced vascular hyperpermeability by measuring amount of evans blue in the peritoneal washings at 28 to 56 ug/kg, iv pretreated with HMGB1 for 16 hrs followed by compound treatment measured after 6 hrs […]; type: functional, organism-based
How it was run: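 Mice given iv HMGB1 (2 μg/mouse) for 16 h, then compound (28 or 56 μg/kg) for 6 h. 1% Evans blue in saline injected iv; mice killed 30 min later. Peritoneal washings (5 mL saline) centrifuged at 200g for 10 min and read at 650 nm. Dye leak read from a standard curve as μg/mouse; n = 5.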

Mus musculus [12] = assay: Antisepsis activity in C57BL/6 mouse assessed as inhibition of CLP-induced mortality at 56 ug/kg, iv administered twice daily at 12 and 50 hrs post CLP measured every 6 hrs post CLP for 150 hrs (reference value: 40%); type: functional; details: C57BL/6, iv
Mus musculus [13] = assay: Antisepsis activity in C57BL/6 mouse assessed as inhibition of CLP-induced IL-6 level in blood at 28 to 56 ug/kg, iv at 12 and 50 hrs post CLP surgery by ELISA; type: functional, organism-based; how it was run: as §3
Lipopolysaccharide (LPS) = assay: Inhibition of bacterial LPS-mediated disruption of barrier integrity in HUVEC by measuring flux of albumin-bound evans blue after 6 hrs by spectrophotometric method; type: cell-based; details: Bacteria
How it was run: (§4)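 HUVECs (5 × 10^4 cells/well) grown 3 days on 3 μm Transwells to confluence. Monolayers exposed to LPS (100 ng/mL, 4 h) or HMGB1 (1 μg/mL, 16 h), or left unstimulated, then treated with compound for 6 h. Flux of albumin-bound Evans blue measured spectrophotometrically.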

Mus musculus [14] = assay: Antisepsis activity in C57BL/6 mouse assessed as inhibition of CLP-induced HMGB1 release in serum at 28 to 56 ug/kg, iv administered 12 hrs post CLP challenge by ELISA; type: functional, organism-based
How it was run: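 Male C57BL/6 mice underwent CLP and received compound iv (28 or 56 μg/kg) 12 h later; n = 5. Mice killed 24 h after CLP. Serum HMGB1 measured by ELISA.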

HUVEC [15] = assay: Effect on barrier integrity in HUVEC at 1 uM after 6 hrs by spectrophotometric method; type: ADME, cell-based; details: human; how it was run: as §4
Mus musculus [16] = assay: Antisepsis activity in C57BL/6 mouse assessed as inhibition of CLP-induced lactate dehydrogenase level in plasma at 28 to 56 ug/kg, iv at 12 and 50 hrs post CLP surgery; type: functional, organism-based; how it was run: as §3
[17] = molecular target: T1, High mobility group protein B1 (Homo sapiens); assay: Inhibition of HMGB1-mediated human neutrophil migration in HUVEC after 6 hrs by crystal violet staining based microscopy; type: cell-based
How it was run: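 HUVECs (6 × 10^4 cells/well) grown 3 days on 8 μm Transwells, then treated with HMGB1 (1 μg/mL, 16 h) and compound for 6 h before cells added to the upper chamber. Migrated cells fixed in 8% glutaraldehyde and stained with 0.25% crystal violet. Nine 200× fields per well counted; run in duplicate; migration index.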

Mus musculus [18] = assay: Antisepsis activity in C57BL/6 mouse assessed as inhibition of CLP-induced TNFalpha level in blood at 28 to 56 ug/kg, iv at 12 and 50 hrs post CLP surgery by ELISA; type: functional, organism-based; how it was run: as §3
[19] = molecular target: T1, High mobility group protein B1 (Homo sapiens); assay: Inhibition of HMGB1-mediated human neutrophil adhesion in HUVEC after 6 hrs by ELISA; type: cell-based
How it was run: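 HUVEC monolayers treated with HMGB1 (1 μg/mL, 16 h), then compound (0–1 μM) for 6 h. Human neutrophils (1.5 × 10^6 cells/mL) labelled with Vybrant DiD dye and added to the washed monolayers. Adhesion measured by fluorescence.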

Mus musculus [20] = assay: Antisepsis activity in C57BL/6 mouse assessed as inhibition of CLP-induced creatinine level in plasma at 28 to 56 ug/kg, iv at 12 and 50 hrs post CLP surgery; type: functional, organism-based; how it was run: as §3
[21] = molecular target: T1, High mobility group protein B1 (Homo sapiens); assay: Inhibition of HMGB1-induced TLR4 expression level in HUVEC at 0.1 to 1 uM after 6 hrs by ELISA; type: cell-based; how it was run: as §2
Mus musculus [22] = assay: Antisepsis activity in C57BL/6 mouse assessed as inhibition of CLP-induced AST level in plasma at 28 to 56 ug/kg, iv at 12 and 50 hrs post CLP surgery; type: functional, organism-based; how it was run: as §3
Mus musculus [23] = assay: Antisepsis activity in C57BL/6 mouse assessed as inhibition of CLP-induced blood urea nitrogen level in plasma at 28 to 56 ug/kg, iv at 12 and 50 hrs post CLP surgery; type: functional, organism-based; how it was run: as §3
HUVEC [24] = assay: Effect on HMGB1 release in HUVEC at > 0.2 uM after 6 hrs by ELISA; type: ADME, cell-based; details: human
Mus musculus [25] = assay: Antisepsis activity in C57BL/6 mouse assessed as inhibition of CLP-induced IL-10 level in blood at 28 to 56 ug/kg, iv at 12 and 50 hrs post CLP surgery by ELISA; type: functional, organism-based; how it was run: as §3
[26] = molecular target: T1, High mobility group protein B1 (Homo sapiens); assay: Inhibition of HMGB1-mediated p38 MAPK phosphorylation in HUVEC at 0.1 to 1 uM after 6 hrs by ELISA; type: cell-based
How it was run: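 HUVECs activated with HMGB1 (1 μg/mL, 16 h), then treated with compound for 6 h. Phospho-p38 MAPK measured by ELISA kit.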

[27] = molecular target: T1, High mobility group protein B1 (Homo sapiens); assay: Inhibition of HMGB1-mediated disruption of barrier integrity in HUVEC by measuring flux of albumin-bound evans blue after 6 hrs by spectrophotometric method; type: cell-based; how it was run: as §4
Mus musculus [28] = assay: Antisepsis activity in C57BL/6 mouse CLP surgery model assessed as inhibition of HMGB1-induced leukocyte migration into peritoneal cavity at 28 to 56 ug/kg, iv; type: functional, organism-based
How it was run: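 Mice given HMGB1 (2 μg/mouse) iv for 16 h, then compound (28 or 56 μg/kg) for 6 h. Peritoneal cavity washed with 5 mL saline after 6 h. Fluid diluted in Türk's solution (0.01% crystal violet, 3% acetic acid). Leukocytes counted by light microscopy.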

Mus musculus [29] = assay: Antisepsis activity in C57BL/6 mouse assessed as inhibition of CLP-induced MCP1 level in blood at 28 to 56 ug/kg, iv at 12 and 50 hrs post CLP surgery by ELISA; type: functional, organism-based; how it was run: as §3
Mus musculus [30] = assay: Antisepsis activity in C57BL/6 mouse CLP surgery model assessed as reduction in bacterial burden in peritoneal lavage fluid at 28 to 56 ug/kg, iv measured after 24 hrs; type: functional, organism-based
How it was run: (§5)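 Male C57BL/6 mice (27 g) underwent CLP: cecum ligated 5 mm from tip and punctured once with a 22-gauge needle. Peritoneal lavage fluid and blood collected 24 h after CLP and centrifuged. Diluted samples plated on 5% sheep blood agar at 37 °C for 24 h, then CFUs counted; n = 10.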

Mus musculus [31] = assay: Antisepsis activity in C57BL/6 mouse CLP surgery model assessed as reduction in bacterial burden in blood at 28 to 56 ug/kg, iv measured after 24 hrs; type: functional, organism-based; how it was run: as §5
Beta-secretase 1 = Beta-secretase 1 (Homo sapiens, UniProt P56817); assay: Inhibition of recombinant human BACE1 using RhEVNLDAEFK-Quencher as substrate after 60 mins by fluorescence assay
Chain of Beta-secretase 1 (P56817 whole entry): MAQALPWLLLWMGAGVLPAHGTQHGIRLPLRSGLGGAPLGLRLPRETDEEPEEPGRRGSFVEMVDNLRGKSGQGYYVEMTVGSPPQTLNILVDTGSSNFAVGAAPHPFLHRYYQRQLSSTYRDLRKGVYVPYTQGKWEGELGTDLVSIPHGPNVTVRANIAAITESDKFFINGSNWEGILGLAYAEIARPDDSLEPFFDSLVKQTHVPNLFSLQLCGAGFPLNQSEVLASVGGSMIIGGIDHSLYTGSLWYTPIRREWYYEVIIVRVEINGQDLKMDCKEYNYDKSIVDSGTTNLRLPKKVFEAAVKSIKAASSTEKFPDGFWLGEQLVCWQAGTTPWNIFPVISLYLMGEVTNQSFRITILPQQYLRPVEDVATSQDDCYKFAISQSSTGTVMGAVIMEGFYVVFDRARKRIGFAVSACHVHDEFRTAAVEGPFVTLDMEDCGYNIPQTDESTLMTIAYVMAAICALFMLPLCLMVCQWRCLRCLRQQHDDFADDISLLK

Cc1c(O)cc2oc3oc4ccccc4c3c(=O)c2c1O
60%: mortality at 0.056 mg/kg (Mus musculus [12])
inactive: inhibition (Mus musculus [8])
Non-Toxic: Activity (HUVEC [3]) | Activity (HUVEC [15]) | Activity (HUVEC [24])
active: inhibition [1] | inhibition [2] | inhibition [4] | inhibition [5] | inhibition (Mus musculus [6]) | inhibition (Mus musculus [7]) | inhibition [9] | inhibition [10] | inhibition (Mus musculus [11]) | inhibition (Mus musculus [13]) | inhibition (Lipopolysaccharide (LPS)) Dose-dependent effect | inhibition (Mus musculus [14]) | inhibition (Mus musculus [16]) | inhibition [17] Dose-dependent effect | inhibition (Mus musculus [18]) | inhibition [19] Dose-dependent effect | inhibition (Mus musculus [20]) | inhibition [21] | inhibition (Mus musculus [22]) | inhibition (Mus musculus [23]) | inhibition (Mus musculus [25]) | inhibition [26] | inhibition [27] Dose-dependent effect | inhibition (Mus musculus [28]) | inhibition (Mus musculus [29]) | Activity (Mus musculus [30]) | Activity (Mus musculus [31])

Cc1c(O)cc2oc3c(c(=O)c2c1O)-c1ccc(O)cc1OC3O (stereo not drawn) [BOERAVINONE E]
5.6 µM: IC50 (Beta-secretase 1)
